Assay outcomes from PubChem BioAssay.
Beta apoptosis = beta cell apoptosis inhibition; INS-1E cytokine-induced death, ATP luminescence, 48 h; percent of positive-control rescue, neutral wells zero; protection from apoptosis, % (concentration not given with the values); 300,000 compounds, 0.8% hits;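 active = Every replicate reaches about 75%, or at least half do and their mean reaches it too, limit read from the data; inconclusive = At least half of replicates reach the limit but their mean does not; inactive = Under half of replicates reach the limit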;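 note: higher means more ATP so stronger rescue from cytokine killing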
Calb FLC = C. albicans growth modulation with fluconazole; growth inhibition, % (no concentration beside the values); AID 1979; 300,000 compounds, 0.57% hits; C. albicans CaCi-2 (fluconazole-resistant clinical isolate) + fluconazole, Alamar Blue growth, 48 h;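 active = growth inhibition above about 58% in most replicates, limit read from the data, passing the limit was not always enough; inconclusive = exactly half the replicates above a set limit; inactive = most replicates below a set limit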;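 note: all wells also contain fluconazole at 8 µg/ml as a sub-toxic cotreatment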
A1 inh = inhibitors of the anti-apoptotic protein A1, read as caspase activation. AID 2462. 330,000 compounds, 0.066% hits. caspase activation, % (test concentration not listed). MEF A1-2A-BIM cells, Caspase-Glo 3/7 luminescence, 3 h; percent of clofoctol response, vehicle zero;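 active = over half of replicate activation scores above 10%, or exactly half above 10 with the replicate mean above 10; inconclusive = replicate mean below 10 yet half the replicates above 10; inactive = over half of replicates below 10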
H9c2 TAG inh = inhibitors of triacylglycerol accumulation; H9c2 cells, Nile Red lipid (TAG) fluorescence; cells loaded with 200 µM oleic acid; inhibition, % at 12.5 µM; 230,000 compounds, 0.66% hits;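 active = pattern-corrected inhibition of lipid staining of at least 50% with the nuclear-stain viability signal not falling by more than 50%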
CSC inhib = cancer stem cell inhibition. cancer stem cell-like cells viability, luminescence. AID 2717. inhibition, % at 7.5 µM. 300,000 compounds, 1.1% hits; in the data active = inhibition above about 75%; inconclusive = no clear call, values can overlap the other calls; tested in HMLE shEcad cells
T cruzi inh = blocks replication of Trypanosoma cruzi; T. cruzi beta-gal in NIH3T3, luminescence, 90 h; inhibition, % (test concentration not listed); 300,000 compounds, 1.4% hits; AID 1885;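 active = mean inhibition across valid replicates above about 55%, limit read from the data; inconclusive = mean below that limit but half or more replicates reach it; inactive = mean below it, under half of replicates reach it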;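 note: signal also drops with host cell toxicity which is not excluded here; higher percent means less beta-gal luminescence so fewer parasites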
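System: Mouse NIH/3T3 fibroblasts infected with β-gal-expressing T. cruzi Tulahuen C4 | Quantity: NIH/3T3 cells, 5,000 per well | Reagent: 5000 reporter trypomastigotes per well | Dosing: Compound pinned at 50 nL/well, DMSO | Schedule: 3 h host attachment, then at least 90 h co-culture | Detection: GalScreen luminescence, 60 min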
Numbers stand for hits; – = inactive; ? = inconclusive; · = no result given. An excerpt weighted towards active compounds, which were near 3.1% of everything screened.

SMILES	Beta apoptosis	Calb FLC	A1 inh	H9c2 TAG inh	CSC inhib	T cruzi inh
COc1ccc(N2C(=O)NC(=O)/C(=C\c3ccc([N+](=O)[O-])s3)C2=O)cc1	–	–	–	·	–	60
CCc1ccccc1NC(=O)CSc1nnc([C@@H](N)Cc2c[nH]c3ccccc23)o1	–	–	–	·	–	–
CN1C(=O)NC(=O)C(N=Nc2ccc(Cl)cc2)C1=O (configuration not stated)	·	·	·	–	·	·
Cc1ccc(C(c2nnnn2Cc2ccccc2)N2CC=C(c3ccc(F)cc3)CC2)cc1 (configuration not stated)	–	–	–	·	–	65
O=C(c1c[nH]cc1-c1ccccc1)c1cccc2ccccc12	–	–	–	–	–	57.9
C=CC[C@@H](C)CC(=O)C(CCCN=[N+]=[N-])SOOc1ccccc1 (some centres not stated)	–	·	–	–	–	·
N=c1c2c(n(Cc3ccc(Cl)cc3Cl)c3c1CCC3)CCCC2	121	–	–	–	–	–
C[C@@H]1O[C@@H](O[C@H]2C[C@@H](O)[C@]3(CO)[C@H]4[C@H](O)C[C@]5(C)[C@@H](C6COC(=O)C6)CC[C@]5(O)[C@@H]4CC[C@]3(O)C2)[C@H](O)[C@H](O)[C@H]1O (some centres not stated)	–	·	–	–	82	–
CCCCCCC[n+]1ccc(-c2cc[n+](CCCCCCC)cc2)cc1	102	?	–	·	–	–
CCc1nc2ccc(Br)cc2c(=O)n1-c1ccccc1C(F)(F)F	–	–	–	–	–	–
C[C@]12CCC3[C@@H](CC[C@H]4C[C@@H](O)CC[C@]34C)C1CCC2=O (some centres not stated)	–	80	–	·	–	–
CCC1(OC(=O)CN)C(=O)OCc2c1cc1n(c2=O)Cc2cc3ccccc3nc2-1 (configuration not stated)	92	–	–	·	–	61
C=C(C=O)CC1CC(O)[C@]2(C)OC3CC4OC5C[C@]6(C)O[C@]7(C)CCC8OC9C[C@]%10(C)OC%11C(C)=CC(=O)OC%11CC%10OC9C[C@@H](C)C8OC7CC6O[C@]5(C)CC5OC5C4OC3CC2O1 (some centres not stated)	100.6	–	–	–	–	–
COC(=O)C1=C(c2c(C)noc2C)C[C@@H]2CC[C@H]1N2C(=O)NCc1ccc(F)cc1	–	·	–	–	–	·
Cc1ccccc1CN1Cc2cnnn2-c2ccccc2C1C#N (configuration not stated)	·	·	·	–	·	·
CC[C@@]1(O)C(=O)OCc2c1cc1n(c2=O)Cc2cc3ccccc3nc2-1	103	·	–	·	–	56
C=C(CO)CC1CC(O)[C@]2(C)OC3CC4OC5C[C@]6(C)O[C@]7(C)CCC8OC9C[C@]%10(C)OC%11C(C)=CC(=O)OC%11CC%10OC9C[C@@H](C)C8OC7CC6O[C@]5(C)C/C=C\C4OC3CC2O1 (some centres not stated)	–	–	–	–	–	–
c1ccc(C[n+]2ccccc2)cc1	–	–	–	–	–	–
CCOc1ccc(-c2cc(C)[n+](CCO)c(-c3ccc(OCC)cc3)c2)cc1	–	92	–	–	·	72
C[C@]12CC[C@@H](O)C[C@H]1CC[C@@H]1[C@@H]2CC[C@]2(C)C(=O)CC[C@@H]12	–	–	–	–	–	–
COc1cc(N2C(=O)CC(=O)NC2=O)cc(OC)c1OC	–	–	–	·	–	–
Nc1ccc(N2CCN(Cc3ccccc3Cl)CC2)c(Cl)c1	–	–	–	–	79	–
Cc1ccc(NC(=O)CSc2nnc([C@@H](N)Cc3c[nH]c4ccccc34)o2)c(C)c1	–	109	–	·	–	–
CCCn1c(C)c(C(=O)c2cccc3ccccc23)c2ccccc21	–	·	–	–	–	·
CN(C)c1ccc([P+](=O)c2ccc(N(C)C)cc2)cc1	–	61.6	–	–	·	–
SMILES	Beta apoptosis	Calb FLC	A1 inh	H9c2 TAG inh	CSC inhib	T cruzi inh
CC[C@@]1(O)C(=O)OCc2c1cc1n(c2=O)Cc2cc3c(NC(=O)CN)cccc3nc2-1	–	–	–	·	108	–
Cn1c(O)c(C=NC2CCN(Cc3ccccc3)CC2)c(=O)[nH]c1=O	·	–	–	–	–	–
CCCNC(=O)N1[C@H]2CC[C@@H]1C(C(=O)OC)=C(c1ccc3ccccc3c1)C2	–	·	–	–	–	·
CC12CCC(=O)CC1CCC1C2C(=O)CC2(C)C1CCC2(C)O (configuration not stated)	·	·	·	–	·	·
Fc1ccc(C[n+]2c(-c3ccccc3)cc(-c3ccccc3)cc2-c2ccccc2)cc1	128	–	–	·	–	55
O=[N+]([O-])c1ccc(NC2CCCC2)c2ccncc12	–	–	–	·	–	–
CCCC1=C(C(=O)OCC)C2(C(=O)Nc3ccc(C)cc32)C(C#N)=C(N)O1 (configuration not stated)	–	–	–	·	–	–
O=c1[nH]c(=O)n(C2CCCCCC2)c(O)c1C=NC1CCN(Cc2ccccc2)CC1	–	–	–	–	–	65
CC12Cc3cn[nH]c3C=C1CCC1C2CCC2(C)C1CCC2(C)O (configuration not stated)	·	·	·	–	·	·
O=[N+]([O-])c1ccc(NC2CCN(Cc3ccccc3)CC2)c2ccncc12	–	–	–	·	–	60
COC(=O)C1=C(c2ccccc2OCc2ccccc2)C[C@@H]2CC[C@H]1N2C(=O)NCCOc1ccccc1	–	·	–	–	–	·
CCOC(C[n+]1c(-c2ccccc2)cc(C)cc1-c1ccccc1)OCC	–	–	–	–	–	–
Clc1ccccc1CN1CCN(c2ccccc2)CC1	·	–	–	·	·	–
CC1=CC2/C=C(\C)CCC(O)C(O)/C=C/C(=O)C23C(=O)NC(CC(C)C)C3C1C (configuration not stated)	106	–	–	·	–	67
Cc1ccc2c(c1)C(c1ccccc1)=NCC(=O)N2C	–	–	–	–	–	–
O=c1[nH]c(Cl)ccc1CN1CCOCC1	–	–	–	–	–	–
CCN(CC)CCO	–	·	–	·	–	·
CCn1nc(/C=C/c2ccccc2)nc2c(=O)n(C)c(=O)nc1-2	·	101	·	·	·	60
Clc1ccc(COC(Cn2ccnc2)c2ccc(Cl)cc2Cl)c(Cl)c1 (configuration not stated)	–	·	–	–	102	–
COc1cccc(NP(=O)(Oc2ccc(Cl)cc2)Oc2ccc(Cl)cc2)c1	–	–	–	·	77	–
COc1ccc(CNCCc2ccc3c(c2)OCO3)cc1Br	–	–	–	·	–	–
CCOC(=O)CC1=C(C(=O)OCC)C2(C(=O)Nc3ccccc32)C(C#N)=C(N)O1 (configuration not stated)	–	–	6.5	–	–	–
CCCc1nc2ccc(Br)cc2c(=O)n1-c1ccc([N+](=O)[O-])c(C(F)(F)F)c1	99	–	–	·	127	56
N#CC1=C(N)Oc2c(c(=O)oc3ccccc23)C1c1ccncc1 (configuration not stated)	–	·	–	·	–	·
Cc1cccc(CCNCc2cc3ccc(C)cc3[nH]c2=O)c1	·	–	–	–	–	–
